5HT1E ag = activates the human 5-HT1E serotonin receptor; activation, % at 6 µM; CHO 5-HT1E Ga15 NFAT-bla reporter, FRET; 0% DMSO wells, 100% control agonist wells; hit rate 0.69% among 65,000;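 active means activation above a set limit, the screen-wide mean activation plus 3 SD, cut at about 8.5% in these data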;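 further: 100% = positive control agonist at 1 µM giving full maximal response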
S1P1 ag-PAM = activates or potentiates agonism at human S1P1 receptor; hit rate 0.57% among 56,000; S1P1 CRE-bla cells, forskolin, beta-lactamase FRET, potentiator mode; S1P1 agonist co-added at EC20, 2 nM; 100% = saturating reference agonist, 0% = basal; activation, % at 9.5 µM; P21453; AID 449;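 active means activation above a cutoff set at the mean activation of all tested compounds plus 3 SD, cut at about 54% in these data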;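 further: forskolin at 4 µM as EC80 and the EC20 agonist is SEW2871; 100% = SEW2871 at its EC100 plus forskolin at EC80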
Target sequence (P21453 whole entry, looked up): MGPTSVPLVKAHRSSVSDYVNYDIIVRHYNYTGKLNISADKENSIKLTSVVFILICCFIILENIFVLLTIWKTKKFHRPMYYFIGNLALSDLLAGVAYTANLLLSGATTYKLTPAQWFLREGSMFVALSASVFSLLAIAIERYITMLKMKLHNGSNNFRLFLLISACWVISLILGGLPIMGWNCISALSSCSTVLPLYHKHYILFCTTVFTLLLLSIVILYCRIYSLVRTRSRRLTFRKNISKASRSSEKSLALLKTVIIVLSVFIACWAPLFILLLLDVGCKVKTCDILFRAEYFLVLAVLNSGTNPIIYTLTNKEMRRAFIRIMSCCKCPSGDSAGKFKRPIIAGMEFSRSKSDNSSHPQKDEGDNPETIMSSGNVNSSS
S1P3 ag = agonists of human S1P3 receptor; S1P3 NFAT-BLA reporter cells, agonism, FRET ratio; relative to 1 µM S1P, basal subtracted; activation, % at 4.5 µM; AID 373; hit rate 0.1% among 60,000;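 active means activation above the screen-wide mean plus 3 SD, cut at about 4.5% in these data, passing the limit was not always enough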
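Assay system: stable CHO line with human S1P3, Gα16, NFAT-BLA reporter; Detection: FRET β-lactamase substrate fluorescence, excitation 405 nm, 460/535 nm emission ratio, background-subtracted; Read-out: percent activation versus median 1 µM S1P response, basal-subtracted, per plate; Incubation: cells plated overnight, compound 4 h 37 °C, substrate 2 h RT.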
5HT1a antag = blocks the human serotonin 5-HT1a receptor. P08908. CHO 5-HT1a Ga15 NFAT-bla reporter, antagonist mode. inhibition, % at 10 µM. hit rate 0.68% among 62,000. AID 612;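 active means inhibition above the mean of all tested compounds plus 3 SD, cut at about 43% in these data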;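 further: receptor stimulated by 5-CT agonist at 100 nM near EC80; beta-lactamase reporter measured by ratiometric fluorescence of a cleavable substrate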
HTR1A agonist = agonists of human 5-HT1a serotonin receptor. P08908. CHO 5-HT1a Ga15 NFAT-bla reporter, FRET ratio; 0% basal, 100% maximal reference agonist. hit rate 0.56% among 65,000. activation, % at 10 µM;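 active means activation above the screen-wide mean activation plus 3 SD, cut at about 19% in these data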;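 further: 0% = DMSO wells and 100% = 5-CT at EC100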
HTR1E antagonist = antagonists of human 5-HT1E serotonin receptor | P28566 | CHO 5-HT1E Ga15 NFAT-bla reporter, FRET, antagonist | inhibition, % at 6 µM | hit rate 0.99% among 65,000 | AID 571;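 active means inhibition above a set limit, the mean inhibition across every tested compound plus 3 SD, cut at about 29% in these data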;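 further: signal is the 460 over 535 nm emission ratio of beta-lactamase substrate; 0% = agonist plus DMSO wells and 100% = wells without agonist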
* = called active by the depositor; · = no result given. An excerpt weighted towards active compounds, which were near 2.9% of everything screened.

SMILES	5HT1E ag	S1P1 ag-PAM	S1P3 ag	5HT1a antag	HTR1A agonist	HTR1E antagonist
CCC(CC)C(=O)Nc1cc(C)c2c(=O)oc3ccccc3c2n1	0.5	-28.0	0.0	-50.9	2.0	30.7*
COc1ccc2[nH]c(=O)c3c(c2c1)OC(C)(C)C=C3	-0.3	99.3	-2.0	60.0*	-1.4	23.7
Cc1ccccc1CS(=O)(=O)c1nnc([C@H](CC(C)C)NC(=O)OC(C)(C)C)o1	1.8	59.0	-0.1	39.3	3.3	36.1*
CCOC(=O)c1c(NC(=O)CSc2n[nH]c(-c3ccco3)n2)sc(C)c1C	-0.5	-2.1	-0.2	22.5	1.5	43.6*
CCOC(=O)Nc1ccc2c(c1)N(C(=O)CCN1CCOCC1)c1ccccc1S2=O (configuration not stated)	-0.8	31.5	0.0	51.9*	-3.5	17.8
COc1ccc(N2C(=O)CC(NCc3ccncc3)C2=O)cc1 (configuration not stated)	0.2	·	0.0	0.7	-1.1	77.4*
CN(C)c1ccnc(SCc2ccccc2Cl)c1C#N	-0.1	-7.0	-2.0	-13.4	2.2	2.5
CN(C)c1ccc2c(c1)OC(N)=C(C#N)C2c1cccc(F)c1 (configuration not stated)	0.7	-9.4	-1.9	9.7	-3.0	75.4*
c1coc(-c2nc3nc4ccccc4nc3n2-c2ccc3c(c2)OCCO3)c1	1.0	8.6	1.9	·	-0.4	0.9
COc1ccc(-c2cc(C(F)(F)F)nc(SCC(=O)Nc3cc(C)on3)n2)cc1	-1.1	7.3	-1.1	9.9	-1.4	1.5
CC(C)OC(=O)CSc1nnc(-c2cccnc2)n1Cc1ccccc1	0.3	-1.5	-1.0	-0.8	-0.7	-8.2
COC(=O)C1=C(C)NC2=C(C(=O)CCC2)C1c1ccccn1 (configuration not stated)	1.2	-13.3	-1.1	1.6	-1.7	12.0
COCCN1Cc2cccc(C(=O)NCc3ccc4c(c3)OCO4)c2C1=O	0.0	12.1	-0.7	0.7	238.4*	15.4
Cc1cccnc1NCc1ccc(O)c2ncccc12	0.8	7.0	-0.8	11.8	0.4	51.1*
COc1ccc(S(=O)(=O)N2CCCC2C(=O)Nc2ccc(C(C)=O)cc2)cc1 (configuration not stated)	-1.1	-14.2	0.8	-6.0	-1.6	0.3
Cc1ccc2c(c1)c1cccc3c1n2CCN3CCC(N)=O	1.6	·	0.2	-6.2	7.7	-7.5
O=C(O)CCN1C(=O)NC2(CCCC2)C1=O	0.1	-7.2	-0.8	-1.0	-0.8	-0.2
COC(=O)CSc1nnc(CNC(=O)Cc2ccccc2)n1C	0.0	1.1	-0.7	4.3	-3.1	17.0
COC(=O)c1ccccc1NC(=O)NCc1ccc2c(c1)OCO2	-1.0	5.5	0.2	16.6	16.6	30.7*
CCCCC(CC)C(=O)NCCCN1CCN(CCCNC(=O)C(CC)CCCC)CC1 (configuration not stated)	0.2	·	-1.0	12.1	0.7	7.8
CCCC(=O)Nc1ccc(-c2nc3cc(C)c(C)cc3o2)cc1	1.3	81.7*	-1.0	-11.7	-2.9	-3.6
CCCNC(=O)c1c(N)n(-c2cc(OC)cc(OC)c2)c2nc3ccccc3nc12	12.1*	-80.1	2.3	-45.1	30.5*	-14.5
Cc1cc(C)n2nc3nc4c(cc3c2n1)CCCC4	1.4	·	·	-5.7	-0.7	10.1
Cn1cnnc1SCC(=O)Nc1ccccc1Sc1ccccc1	0.2	7.0	0.8	-9.7	310.6*	-4.3
CC1CN(C(=O)CN2C(=O)NC3(CCCCCCC3)C2=O)CC(C)O1 (configuration not stated)	19.7*	-9.8	-0.2	-10.9	-1.1	-9.5
SMILES	5HT1E ag	S1P1 ag-PAM	S1P3 ag	5HT1a antag	HTR1A agonist	HTR1E antagonist
COc1cccc(-n2c(SC3CCOC3=O)nc3ccccc3c2=O)c1 (configuration not stated)	-1.0	-38.6	0.0	14.8	-1.2	37.0*
CCOC(=O)N1CCC(NC(=O)c2cc3c(-c4ccc(OC)c(OC)c4)nn(C)c3s2)CC1	-0.4	2.4	-1.6	14.6	0.2	29.2*
Cc1ccc(S(=O)(=O)Nc2ccc3nc(-c4cccn4C)[nH]c3c2)cc1	-0.3	·	-0.4	3.9	0.0	3.4
CCN(C(=O)C1CCCCC1)c1nnc(-c2cccnc2)s1	0.3	99.0*	-0.3	3.1	1.5	2.7
CSc1ccc(Cl)c(C(=O)OCC(=O)NCc2ccco2)c1	0.6	-8.8	0.6	-6.7	-1.0	3.8
CCN(CCCn1c(SCC#N)nc2ccccc2c1=O)c1ccccc1	0.2	7.3	-0.7	16.9	3.0	12.3
OCCN1CCN(CC(O)COc2ccc3c(c2)OCO3)CC1 (configuration not stated)	16.3*	9.2	0.4	-1.5	0.5	-5.2
CN(C)P(=NC(=O)COc1ccc(Cl)cc1Cl)(N(C)C)N(C)C	-0.3	5.9	0.4	-5.1	-1.9	-7.8
COc1ccc(OC)c(NC(=O)CSCc2cnn(-c3ccccc3)c2-n2cccc2)c1	-0.1	31.3	-0.5	57.4*	-2.5	9.1
CC1Cc2cc(-c3csc(NC(=O)Cc4cccs4)n3)ccc2N1S(C)(=O)=O (configuration not stated)	-0.5	56.9*	-1.3	-8.5	-0.9	7.3
CC1=NC(C)Cc2ccccc21 (configuration not stated)	0.8	-27.6	0.5	-12.3	-4.0	-3.2
CS(=O)(=O)c1nc(-c2ccccc2)cc(C(F)(F)F)n1	2.9	·	·	110.3*	-9.2	64.5*
Cc1cc(C(=O)CSc2nnc(-c3ccco3)o2)c(C)n1Cc1ccco1	-0.1	53.2	-0.2	-2.6	0.6	7.9
CCCCn1c(CN2CCN(c3cccc(Cl)c3)CC2)nc2c1c(=O)n(C)c(=O)n2C	1.8	-2.7	0.7	-12.0	2.3	-7.8
O=C(CSc1nnc(-c2cccs2)o1)c1cccs1	-0.8	7.4	1.1	-5.5	0.1	1.7
CCN(CC(=O)Nc1ccc(OC)c(OC)c1)S(=O)(=O)c1ccc(C)cc1	-0.3	·	0.6	-18.0	22.1*	-7.4
CN1CCN(C(c2cccc(C(F)(F)F)c2)c2nnnn2Cc2ccccc2)CC1 (configuration not stated)	-0.7	-2.8	-0.2	11.0	-1.6	2.9
C=C(C)COc1ccc(-c2[nH]ncc2-c2ccc(OC)c(OC)c2)c(O)c1	0.8	-13.9	-1.2	40.2	-0.3	36.5*
CCc1nnc(NC(=O)CCN2C(=O)c3ccccc3C2=O)s1	15.5*	-26.6	-0.7	3.9	2.5	-6.2
CCOC(=O)C1CCCN(C(=O)c2cc3c(-c4cccc(OC)c4)nn(C)c3s2)C1 (configuration not stated)	1.2	-10.4	-1.0	15.9	-1.9	25.6
C=CCn1c(SCC(=O)N2CCN(C(=O)c3ccco3)CC2)nc2sc(CC)cc2c1=O	-1.5	-0.6	-1.0	-0.6	2.0	16.5
COc1cccc(-c2nn(C)c3sc(C(=O)Nc4ccc5c(c4)OCCO5)cc23)c1	0.9	21.5	0.8	-3.8	-1.0	-13.2
N#CCCCn1c(-c2ccccc2)noc1=O	-0.3	-0.4	-0.6	-5.2	-2.2	4.6
COCCSc1nc2c(c(=O)[nH]c(=O)n2C)n1CCC(C)C	0.5	-1.0	-0.1	-9.3	0.6	6.2

Screening results: PubChem, The Scripps Research Institute Molecular Screening Center
